In the library only some 2.1% were active in any assay of this set; here they are far more common.
TRPN1 ag: zebrafish TRPN1 (NompC) channel agonism. HEK293 zebrafish TRPN1-YFP, Fluo-8 calcium fluorescence; 100% = response to 87 µM carbachol. activation, % at 3 µM. 0.18% of 220,000 active. AID 1424;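 active = activation above its plate's cutoff, the mean activation of test wells on that plate plus 3 SD, cut at about 19% in these data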;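 also: 0% = DMSO alone and 100% = 87 µM carbachol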
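Assay system: Zebrafish TRPN1-YFP in HEK293 cells | Incubation: Dye loading 1 h at 37 °C, then 30 min room temperature | Measured by: Kinetic Fluo-8 fluorescence, ex 470-495, em 515-575 nm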
IMP-1 inhibitor: inhibitors of Pseudomonas aeruginosa IMP-1 metallo-beta-lactamase; purified IMP-1, nitrocefin hydrolysis, epi-absorbance fluorescence; inhibition, % at 5.6 µM; 0.45% of 290,000 active; AID 1556;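 active = inhibition above the mean plus 3 SD of all compounds in the same screening run, cut at about 4.5% in these data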;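 also: 0% = IMP-1 with DMSO and 100% = DMSO wells lacking enzyme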
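System: purified IMP-1; amount: IMP-1 0.2 nM before substrate addition; compound: single dose, 5.6 µM; times: 25 °C, 15 min preincubation, 25 min reaction; signal: Epi-absorbance via hydrolysed-nitrocefin quenching of white-plate fluorescence, 480/530 nm, EDTA stop; benchmarks: DMSO with and without IMP-1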
VIM-2 inh: blocks Pseudomonas aeruginosa VIM-2 metallo-beta-lactamase; purified VIM-2, nitrocefin hydrolysis, epi-absorbance fluorescence; inhibition, % at 5.6 µM; 0.89% of 290,000 active; AID 1527;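 active = inhibition above the mean of all tested compounds plus 3 SD, cutoff set per screening run, cut at about 7.5% in these data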;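 also: red hydrolysis product quenches plate fluorescence so inhibitors raise well fluorescence; 0% = enzyme with DMSO and 100% = DMSO without enzyme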
CRFR2-BP ag: CRF-BP/CRF-R2 complex agonism; activation, % at 13.2 µM; 0.46% of 350,000 active; AID 588473; HEK293 CRF-R2/CRF-BP, calcium dye fluorescence (FLIPR); percent of saturating CRF peptide response;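 active = activation of at least 50%, plus an integration ratio under a set limit after plate pattern correction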;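 also: plate controls were neutral control wells without compound for no effect and CRF at EC100 for full effect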
CRFBP-R2 block: antagonists of CRF-binding protein/CRF-R2 receptor complex; AID 588475; HEK293 CRF-R2/CRF-BP, CRF-induced calcium fluorescence; inhibition, % at 11.8 µM; 0.59% of 350,000 active;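 active = inhibition of the ligand-induced calcium signal above about 50% at the single tested concentration, limit read from the data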
TRPML3 ag: activates the human TRPML3 channel; Q8TDD5; HEK293 TRPML3-YFP, Fluo-8 calcium fluorescence; 100% = the carbachol control signal; activation, % at 3 µM; 0.29% of 220,000 active;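 active = activation above its plate's cutoff, the mean activation of the plate's test wells plus 3 SD, cut at about 12% in these data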;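 also: 0% = DMSO only wells and 100% = carbachol wells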
Target sequence (Q8TDD5 whole entry, looked up): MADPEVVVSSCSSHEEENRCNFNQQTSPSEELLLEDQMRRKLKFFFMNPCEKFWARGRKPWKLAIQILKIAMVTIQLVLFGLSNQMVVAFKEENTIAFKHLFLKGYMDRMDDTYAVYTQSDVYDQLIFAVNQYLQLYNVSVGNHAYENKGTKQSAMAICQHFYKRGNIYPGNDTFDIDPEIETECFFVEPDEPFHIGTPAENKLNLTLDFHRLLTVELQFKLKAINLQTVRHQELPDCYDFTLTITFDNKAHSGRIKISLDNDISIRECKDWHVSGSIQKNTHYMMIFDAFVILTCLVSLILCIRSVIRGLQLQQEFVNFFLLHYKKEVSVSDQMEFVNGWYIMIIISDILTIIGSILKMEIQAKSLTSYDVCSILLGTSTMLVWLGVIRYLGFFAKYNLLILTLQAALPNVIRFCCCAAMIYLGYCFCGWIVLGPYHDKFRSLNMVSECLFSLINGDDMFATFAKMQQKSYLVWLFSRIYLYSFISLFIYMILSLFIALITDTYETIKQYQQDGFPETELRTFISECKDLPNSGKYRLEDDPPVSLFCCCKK
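Material: HEK293 cells stably carrying human TRPML3-YFP; compound dosing: single dose, 3 µM final nominal compound, 0.3% DMSO final; incubation: 1-h 37 °C dye load, 5-s basal, 120-s post-compound reads; technique: Fluo-8 intracellular calcium fluorescence, excitation 470-495 nm, emission 515-575 nm; read-out basis: percent activation from peak-to-basal fluorescence ratio, scaled between DMSO and carbachol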
Starred values were filed as active, the others as inactive; nt = no result shown.

SMILES | TRPN1 ag | IMP-1 inhibitor | VIM-2 inh | CRFR2-BP ag | CRFBP-R2 block | TRPML3 ag
CCCCC(=O)Nc1nc(C)c(-c2csc(Nc3cc(OC)ccc3OC)n2)s1 | 2 | -2 | -3 | 2 | -16 | 1
CCC(NC(=O)COc1cc2c(c3oc(=O)c(C)c(C)c13)CCC(C)(C)O2)C(=O)O (centres undefined) | nt | -3 | 11* | 0 | -2 | nt
O=C(Nc1ccc(C(=O)NCCCN2CCN(c3ccc(F)cc3)CC2)cc1)C1=CSCCO1 | nt | -1 | -2 | 62* | -35 | nt
COc1ccccc1Cn1nc(C(=O)O)c2ccccc2c1=O | nt | -1 | 1 | -1 | -3 | nt
COc1ccc(OC)c(/C=C2\N=C(c3ccccc3)OC2=O)c1 | nt | 0 | 10* | 104* | -84 | nt
COc1ccc2c(c1)c(/C=C/c1cc[n+](C)cc1)cn2C | nt | -1 | 9.7* | 30 | -4 | nt
CCC(CC)C(=O)Nc1cccc(SC)c1 | 0 | 3 | -4 | nt | nt | 0
c1ccc2[nH]c(CSc3ncnc4c3oc3ccccc34)nc2c1 | 1 | -7 | -1 | 0 | 18 | 1
COCCNc1nc2c(c(=O)n(Cc3ccccc3F)c(=O)n2C)n1C | nt | -1 | -2 | 0 | 5 | nt
Cc1cc(C)nc(N(C#N)CN2C(=O)c3ccccc3S2(=O)=O)n1 | 1 | 8.8* | 4 | -5 | 7 | 0
COc1cccc2c1C(=O)c1c(O)c3c(c(O)c1C2=O)C[C@@](O)(C(=O)CO)C[C@@H]3O[C@H]1C[C@H](N)[C@H](O)[C@H](C)O1 | 27* | 5.7* | 24* | 93* | -80 | 11
O=C(Nc1cccc(S(=O)(=O)N2CCCCC2)c1)c1ccc(S(=O)(=O)C(F)F)cc1 | 5 | -1 | -1 | 2 | 54* | 3
Cc1ccc(N=Nc2c(C)[nH]n(C(N)=S)c2=O)cc1C | 3 | -3 | -4 | 0 | -4 | 1
CCCCN(C(=O)c1c(-c2ccccc2)noc1C)c1c(N)n(CCC)c(=O)[nH]c1=O | nt | nt | nt | 0 | 10 | nt
O=C(NCc1ccccc1)c1ccc2c(=O)[nH]c3c(C(=O)NCC4CCCO4)sc(=S)n3c2c1 (centres undefined) | 0 | -1 | -1 | -4 | 27 | 0
CCN1C(=O)CCN(C2CCCC2)c2nc(Nc3ccc(C(=O)NC4CCN(C)CC4)cc3OC)ncc21 | nt | nt | nt | -4 | 9 | nt
CN1C(=O)NC(c2ccccc2)C2=C1CN(CCc1ccccc1)C2=O (centres undefined) | 1 | -2 | -2 | 0 | 125* | 1
CCOC(=O)c1c(CC(C)C)csc1NC(=O)C(C)C | 0 | -1 | -4 | 1 | -12 | 1
Cc1nc(SCc2nc3ccccc3[nH]2)c2oc3ccccc3c2n1 | -2 | -1 | 13* | 1 | 8 | 0
CCC(=O)Nc1ccc(NC(=O)c2oc3ccccc3c2C)cc1 | nt | -3 | 0 | -1 | 98* | nt
COc1ccc(N(CC(=O)Nc2ccc(S(=O)(=O)N3CCOCC3)cc2)S(=O)(=O)c2ccc(F)cc2)cc1 | 2 | -2 | 0 | 9 | 0 | 0
S=c1[nH]nc(C2CCCCC2)n1Cc1ccccc1 | -2 | -3 | 9.3* | 0 | 4 | 0
O=Cc1cc(N=Nc2ccccc2Cl)ccc1O | -1 | 9.7* | -4 | -1 | 31 | 0
Cc1ccc(C(=O)NCC(=O)OCc2c(F)cccc2Cl)s1 | nt | nt | nt | 1 | -12 | nt
COc1cccc(NC(=S)NC(Cc2ccccc2)c2ccccc2)c1 (centres undefined) | nt | nt | nt | 0 | 84* | nt
SMILES | TRPN1 ag | IMP-1 inhibitor | VIM-2 inh | CRFR2-BP ag | CRFBP-R2 block | TRPML3 ag
Cc1cccc(C(=O)N2c3ccccc3C(=O)OC2c2ccc3c(c2)OCO3)c1 (centres undefined) | -2 | -2 | -1 | 2 | 75* | 0
COc1ccc(C)cc1S(=O)(=O)NC1CCCC1 | 1 | -4 | -1 | -2 | -10 | 0
O=C(CC1SC(=O)N(c2ccccc2)C1=O)Nc1ccccc1 (centres undefined) | 1 | -2 | -3 | 5 | -20 | 0
O=C(NCc1ccccc1)C1=C[C@H](c2ccccc2)C[C@H](OCc2ccc(CO)cc2)O1 | nt | nt | nt | 0 | 83* | nt
COc1ccc(C2C(C#N)=C(N)Oc3cc(O)ccc32)cc1C (centres undefined) | nt | 0 | 4 | 55* | -32 | nt
NNC(=O)CN1CCCc2ccccc21 | 0 | -4 | -8 | -1 | -9 | 1
Cc1c(C(=O)Nc2ccc(F)cc2)cn2c(nc3ccccc32)c1C#N | 1 | -2 | -1 | 6 | -16 | 1
O=C(O)c1cc(-c2ccc(/C=c3\sc4nc5ccc(Br)cc5n4c3=O)o2)ccc1Cl | nt | 4 | 3 | nt | nt | nt
Cc1ccccc1C1=NC(C(F)(F)F)(C(F)(F)F)c2c(n(C)c(=O)n(C)c2=O)N1 | 0 | -1 | -1 | -1 | 15 | 0
S=c1[nH]nc(-c2ccncc2)n1Cc1ccco1 | 0 | -4 | -1 | 1 | -29 | 0
N=C1C(c2nc(-c3ccc(F)cc3)cs2)=C(O)CN1CCCN1CCOCC1 | 1 | 0 | 12* | 0 | 14 | 0
Cc1c(C)c2cc(Cl)c(O)c(CN3CCN(C)CC3)c2oc1=O | 1 | 6.2* | 4 | 2 | -14 | 0
O=C1CS/C(=C\[N+](=O)[O-])N1c1ccccc1 | 0 | 4.6* | 1 | 25 | -10 | 0
Cc1ccc(NC2CCCN(C(=O)CCN3CCOCC3)C2)cc1C (centres undefined) | nt | -5 | -2 | 0 | 3 | nt
O=C(COc1cc2oc(=O)c3c(c2cc1Cl)CCC3)NCc1ccccn1 | nt | 2 | 10* | 2 | -5 | nt
COc1ccc(NC(=O)Cc2c(SC)c3ccccc3n2Cc2ccccc2)cc1 | 3 | -2 | -1 | -2 | 60* | 0
COCCn1c(-c2ccc(OC)cc2)nc2ccccc21 | -2 | -1 | -3 | 0 | 3 | 0
CC(C)(C)OC(=O)C[C@@H]1C/C=C\C[C@H](CC(=O)N(CCO)Cc2ccccc2)C(=O)N[C@H](C(C)(C)C)COC1=O | nt | nt | nt | -1 | 3 | nt
COc1ccc(CNc2cc([N+](=O)[O-])ccc2OC)cc1 | -2 | -2 | 0 | -2 | 89* | -1
COc1cc(N=c2ssnc2Cl)cc(OC)c1 | 0 | -6 | -1 | 4 | -19 | 0
